Published values from different studies.
Lines come from different studies, so protocols differ.
Organism: Enterococcus faecalis
Effect on: microbial growth

| SMILES | assay | test system | conditions | MIC |
| --- | --- | --- | --- | --- |
| Cc1ccc(C)n1-c1ccc(-c2nnco2)cc1 | broth dilution | ATCC14506 | 18 h | 2 mg/L |
| O=C(Nc1ccc2c(c1)OC(F)(F)O2)Nc1ccc(Cl)c(C(F)(F)F)c1 | – | – | – | 3 µM |
| Cc1ccc2nc(-c3ccc(Cl)cc3)n(Cc3ccccc3)c2c1 | broth dilution | ATCC29212 | – | 16 mg/L |
| C/C(=C\c1ccc(C#N)cc1)C(=O)Nc1ccc(C(=O)N[C@@H](CC(N)=O)C(=O)Nc2ccc(C(=O)Nc3ccc(C(=O)Nc4ccc(C(=O)O)cc4)c(O)c3OC(C)C)cc2)cc1 | – | ATCC29212 | – | 0.5 mg/L |
| CC1(C)S[C@@H]2[C@H](NC(=O)[C@H](N)c3ccccc3)C(=O)N2[C@H]1C(=O)O | broth dilution | ATCC29212 | – | 1 mg/L |
| Cc1ccc(C)n1-c1ccc(-c2n[nH]c(=S)[nH]2)cc1 | broth dilution | ATCC14506 | 18 h | 4 mg/L |
| Clc1ccc(-c2nc3ccccc3[nH]2)cc1Cl | broth dilution | ATCC29212 | – | 32 mg/L |
| C/C=C(\C)c1cc(O)c(C)c(OC(=O)c2c(C)c(Cl)c(O)c(Cl)c2O)c1 | broth dilution | ATCC29212 | – | 8 mg/L |
| Clc1ccc(Cn2c(-c3ccc(Cl)cc3)nc3ccccc32)cc1 | broth dilution | ATCC29212 | – | 16 mg/L |
| Cc1ccc(C)n1-c1ccc(C(=O)NNC=O)cc1 | broth dilution | ATCC14506 | 18 h | 31.2 mg/L |
| COc1cccc(-c2nc3ccccc3n2Cc2ccccc2)c1 | broth dilution | ATCC29212 | – | 64 mg/L |
| CO[C@@H](C(N)=O)[C@H](NC(=O)c1ccc(NC(=O)c2ccc(C#N)cc2)cc1)C(=O)Nc1ccc(C(=O)Nc2ccc(C(=O)Nc3ccc(C(=O)O)cc3)c(O)c2OC(C)C)cc1 | – | ATCC29212 | – | 0.125 mg/L |
| O=C(O)c1cn(C2CC2)c2cc(N3CCNCC3)c(F)cc2c1=O | broth dilution | ATCC14506 | 18 h | < 5 mg/L |
| CC(C)Oc1c(NC(=O)c2ccc(NC(=O)[C@H](CC(N)=O)NC(=O)c3ccc(NC(=O)c4ccc(C#N)s4)cc3)cc2)ccc(C(=O)Nc2ccc(C(=O)O)cc2)c1O | – | ATCC29212 | – | 0.25 mg/L |
| Cc1ccc2nc(-c3cccc(O)c3)[nH]c2c1 | broth dilution | ATCC29212 | – | 64 mg/L |
| C/C(O)=C1\C(=O)C(CC(C)C)N(C(=O)CCCCCc2ccccc2)C1=O (centres unmarked) | broth dilution | ATCC33186 | – | < 0.7 mg/L |
| Cc1cc(=O)[nH]n1C(=O)c1ccc(-n2c(C)ccc2C)cc1 | broth dilution | ATCC14506 | 18 h | 125 mg/L |
| C=CCn1c(-c2ccc(OC)c(OC)c2)nc2ccccc21 | broth dilution | ATCC29212 | – | 64 mg/L |
| Cc1ccc(C)n1-c1ccc(-c2nnc(-c3ccc(Br)cc3)[nH]2)cc1 | broth dilution | ATCC14506 | 18 h | 8 mg/L |
| C/C=C(\C)c1cc(OC(=O)c2c(O)c(C)c(O)c(Cl)c2/C(C)=C/C)c(C)c(O)c1C(=O)O | broth dilution | ATCC29212 | – | 64 mg/L |
